Measurements reported in ChEMBL document CHEMBL5038575, “Novel Functionalized Cannabinoid Receptor Probes: Development of Exceptionally Potent Agonists” (J Med Chem, 2021).
The source made the active and inactive calls. The rule behind the calls is not given here.

What was measured:
Cannabinoid receptor 1 [1] = biological target: Cannabinoid receptor 1 (Rattus norvegicus, UniProt P20272); assay: Displacement of [3H]CP55940 from rat brain membrane CB1 receptor assessed as inhibition constant incubated for 1 hr by TopCount scintillation counting method; format: cell membranes
Outline: (§1)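 Competition binding against [³H]CP-55,940. CB1 from rat brain membranes; CB2 from membranes of HEK293 cells expressing mouse or human CB2. IC50 obtained by nonlinear regression and converted to Ki. Three independent experiments in triplicate; mean with SEM.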

Cannabinoid receptor 2 [2] = biological target: Cannabinoid receptor 2 (Mus musculus, UniProt P47936); assay: Displacement of [3H]CP55940 from mouse CB2 expressed in HEK293 cell membrane assessed as inhibition constant incubated for 1 hr by TopCount scintillation counting method; format: cell membranes; outline: as §1
Cannabinoid receptor 2 [3] = biological target: T1, Cannabinoid receptor 2 (Homo sapiens, UniProt P34972); assay: Displacement of [3H]CP55940 from human CB2 expressed in HEK293 cell membrane assessed as inhibition constant incubated for 1 hr by TopCount scintillation counting method; format: cell membranes; outline: as §1
[4] = biological target: Cannabinoid receptor 1 (Rattus norvegicus) (UniProt P20272); assay: Displacement of [3H]CP55940 from rat brain membrane CB1 assessed as reduction in maximum binding capacity at 4 nM incubated for 1 hr by TopCount scintillation counting method relative to control; format: cell membranes
Outline: (§2)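 Wash-resistant binding. […] Saturation binding used 25 μg protein, [³H]CP-55,940 at 0.5–23.8 nM and 4 μM unlabeled CP-55,940 for nonspecific binding, 1 h at 30 °C. Samples were filtered and counted by scintillation. Bmax came from one-site fits; % reduction was taken versus untreated control.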

Cannabinoid receptor 2 [5] = biological target: T1, Cannabinoid receptor 2; assay: Displacement of [3H]CP55940 from CB2 (unknown origin) assessed as reduction in maximum binding capacity at 4 nM incubated for 1 hr by TopCount scintillation counting method relative to control; outline: as §2
Cannabinoid receptor 1 [6] = biological target: T2, Cannabinoid receptor 1 (Homo sapiens, UniProt P21554); assay: Agonist activity at 3xHA tagged human CB1 receptor expressed in CHO-K1 cells assessed as reduction in forskolin-stimulated cAMP accumulation by measuring maximal efficacy incubated for 30 mins by cAMP assay relative to CP-55940; format: functional, cell-based; settings: filed as agonist
Outline: (§3)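 CHO-K1 cells stably expressing 3xHA-tagged CB1 or CB2, plated at 4000 cells/well in Opti-MEM with 1% FBS for 3 h at 37 °C. Cells cotreated with 25 μM RO-20-1724, 20 μM forskolin and agonist for 30 min at 37 °C, then lysed. cAMP read by HTRF (665/620 nm) after 1 h at room temperature in the dark. Data normalized to vehicle and 100 nM CP-55,940; three-parameter nonlinear regression; ≥4 experiments in duplicate.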

Cannabinoid receptor 2 [7] = biological target: T1, Cannabinoid receptor 2; assay: Agonist activity at 3xHA tagged human CB2 receptor expressed in CHO-K1 cells assessed as reduction in forskolin-stimulated cAMP accumulation by measuring maximal efficacy incubated for 30 mins by cAMP assay relative to CP-55940; format: functional, cell-based; settings: filed as agonist; outline: as §3
Cannabinoid receptor 1 [8] = biological target: T2, Cannabinoid receptor 1; assay: Agonist activity at 3xHA tagged human CB1 receptor expressed in CHO-K1 cells assessed as reduction in forskolin-stimulated cAMP accumulation incubated for 30 mins by cAMP assay; format: functional, cell-based
Cannabinoid receptor 2 [9] = biological target: T1, Cannabinoid receptor 2; assay: Agonist activity at 3xHA tagged human CB2 receptor expressed in CHO-K1 cells assessed as reduction in forskolin-stimulated cAMP accumulation incubated for 30 mins by cAMP assay; format: functional, cell-based
Mus musculus [10] = assay: Induction of hypothermia in C57BL/6 mouse assessed as reduction in body temperature at 0.1 mg/kg, ip measured after 24 hrs; format: toxicity, organism-based; settings: in vivo
Mus musculus [11] = assay: Antinociceptive activity in CD-1 mouse model of thermal-induced nociception assessed as maximum efficacy causing increase in tail withdrawal latency administered intraperitonially for 6 hrs by tail flick test; format: functional, organism-based; settings: dose 0.03-1 mg/kg
Outline: (§4)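 Male CD-1 mice, 25–30 g, n = 6/dose, each used once. Drug was dissolved in 2% DMSO, 4% Tween 80 and 4% propylene glycol, then diluted with saline, and given ip at 10 mL/kg. Tail immersed in a 52 °C water bath; latency recorded at baseline and at 20, 60, 180 and 360 min after injection. Results expressed as % maximum possible effect; ED50 given with 95% CI.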

Mus musculus [12] = assay: Antinociceptive activity in CD-1 mouse model of thermal-induced nociception assessed as increase in tail withdrawal latency administered intraperitonially for 6 hrs by tail flick test; format: functional; settings: CD-1, ip; outline: as §4
Mus musculus [13] = assay: Antinociceptive activity in CD-1 mouse model of thermal-induced nociception assessed as maximum efficacy causing increase in tail withdrawal latency at 0.03 to 1 mg/kg, ip measured 20 mins post-injection by tail flick test; format: functional, organism-based; settings: dose 0.03-1 mg/kg; outline: as §4
Mus musculus [14] = assay: Antinociceptive activity in CD-1 mouse model of thermal-induced nociception assessed as maximum efficacy causing increase in tail withdrawal latency at 0.03 mg/kg, ip measured 60 mins post-injection by tail flick test; format: functional, organism-based; outline: as §4
[15] = Toxicity in C57BL/6 mouse assessed as reduction in locomotion at 0.1 to 1 mg/kg, ip measured after 20 mins; format: organism-based; settings: in vivo, dose 0.1-1 mg/kg
Outline: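 C57BL/6 mice, n = 6–7/treatment, given ip drug in 2% DMSO/1% Tween 80/saline at 0.1–1.0 mg/kg. Habituated to the apparatus in the morning. Placed in an infrared beam activity monitor 20 min after injection; ambulatory and horizontal counts recorded over 10 min.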

[16] = Toxicity in […] mouse assessed as reduction in gastrointestinal motility by measuring colonic expulsion at 0.1 mg/kg, ip measured after 20 to 220 mins; format: organism-based; settings: in vivo, time 20-220 min
Outline: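 Mice, n = 6–7/treatment, given vehicle (DMSO/Tween 80/saline 2:1:17) or 0.1 mg/kg ip. At 20, 120 and 220 min, under light isoflurane, a 2.5 mm glass bead was inserted 2 cm into the rectum. Time to bead expulsion was recorded.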

[17] = biological target: Cannabinoid receptor 1 (Rattus norvegicus) (UniProt P20272); assay: Displacement of [3H]CP55940 from rat brain membrane CB1 assessed as reduction in maximum binding capacity at 4 nM incubated for 1 hr followed by compound washout and measured after 60 to 180 mins by TopCount scintillation counting method; format: cell membranes; settings: filed as agonist

Chain of Cannabinoid receptor 2 (Mus musculus, UniProt P47936) (P47936 whole entry): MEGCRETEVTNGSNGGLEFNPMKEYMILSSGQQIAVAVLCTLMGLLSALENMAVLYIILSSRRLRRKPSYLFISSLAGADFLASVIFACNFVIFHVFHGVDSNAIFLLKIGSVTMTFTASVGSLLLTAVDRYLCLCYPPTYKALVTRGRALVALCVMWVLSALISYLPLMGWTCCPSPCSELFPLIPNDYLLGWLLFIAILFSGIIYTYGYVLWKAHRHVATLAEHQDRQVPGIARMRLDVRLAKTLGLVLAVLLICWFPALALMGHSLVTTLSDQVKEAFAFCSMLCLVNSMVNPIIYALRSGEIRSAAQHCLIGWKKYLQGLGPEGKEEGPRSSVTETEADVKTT
T1 sequence (P34972 whole entry): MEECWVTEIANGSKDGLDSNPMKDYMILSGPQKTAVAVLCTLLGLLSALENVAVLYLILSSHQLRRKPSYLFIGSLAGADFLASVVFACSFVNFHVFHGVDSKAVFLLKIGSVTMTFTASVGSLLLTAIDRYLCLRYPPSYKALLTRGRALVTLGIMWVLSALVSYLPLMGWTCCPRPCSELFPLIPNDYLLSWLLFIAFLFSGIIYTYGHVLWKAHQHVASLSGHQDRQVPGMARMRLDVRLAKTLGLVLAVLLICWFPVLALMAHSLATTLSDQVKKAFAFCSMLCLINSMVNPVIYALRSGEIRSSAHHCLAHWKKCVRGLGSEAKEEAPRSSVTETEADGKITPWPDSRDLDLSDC
Chain of Cannabinoid receptor 1 (Rattus norvegicus) (P20272 whole entry): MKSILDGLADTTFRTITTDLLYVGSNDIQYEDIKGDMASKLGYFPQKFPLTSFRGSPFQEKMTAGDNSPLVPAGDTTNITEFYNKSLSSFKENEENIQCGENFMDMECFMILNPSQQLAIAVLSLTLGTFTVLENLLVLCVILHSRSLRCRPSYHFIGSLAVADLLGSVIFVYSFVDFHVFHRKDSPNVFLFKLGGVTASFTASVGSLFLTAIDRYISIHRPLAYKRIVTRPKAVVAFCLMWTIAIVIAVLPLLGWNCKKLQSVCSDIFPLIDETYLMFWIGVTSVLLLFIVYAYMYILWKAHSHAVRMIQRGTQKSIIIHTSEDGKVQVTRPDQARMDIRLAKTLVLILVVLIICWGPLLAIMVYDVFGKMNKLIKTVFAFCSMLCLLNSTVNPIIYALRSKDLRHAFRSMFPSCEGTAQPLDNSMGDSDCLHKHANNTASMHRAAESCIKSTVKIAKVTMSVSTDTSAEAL
Chain of Cannabinoid receptor 1 (Rattus norvegicus, UniProt P20272) (P20272 whole entry): as above
T2 sequence (P21554 whole entry): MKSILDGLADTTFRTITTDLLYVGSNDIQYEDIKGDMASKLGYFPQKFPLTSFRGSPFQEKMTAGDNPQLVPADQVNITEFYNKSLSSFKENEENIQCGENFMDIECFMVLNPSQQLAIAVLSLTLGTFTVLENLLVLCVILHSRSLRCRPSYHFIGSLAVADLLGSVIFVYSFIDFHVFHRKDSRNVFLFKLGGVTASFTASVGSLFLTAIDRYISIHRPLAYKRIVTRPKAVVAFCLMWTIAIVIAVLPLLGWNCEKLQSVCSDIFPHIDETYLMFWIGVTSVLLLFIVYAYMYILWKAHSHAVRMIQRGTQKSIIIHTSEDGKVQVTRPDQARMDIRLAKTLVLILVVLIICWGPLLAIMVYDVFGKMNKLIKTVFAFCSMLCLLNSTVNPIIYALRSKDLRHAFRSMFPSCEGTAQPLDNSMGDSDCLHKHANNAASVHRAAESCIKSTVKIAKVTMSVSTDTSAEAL

Compound: CC1(C)Oc2cc(C3(CCCCCCCN=C=S)CCCC3)cc(O)c2[C@@H]2C[C@H](CO)CC[C@H]21
- Ki (Cannabinoid receptor 1 [1]): 0.4 nM
- Ki (Cannabinoid receptor 2 [2]): 1.1 nM
- Ki (Cannabinoid receptor 2 [3]): 1 nM
- Bmax ([4]; filed as agonist): 51%
- Bmax (Cannabinoid receptor 2 [5]): 19%
- Emax (Cannabinoid receptor 1 [6]): 105%
- Emax (Cannabinoid receptor 2 [7]): 74%
- EC50 (Cannabinoid receptor 1 [8]): 0.43 nM
- EC50 (Cannabinoid receptor 2 [9]): 0.39 nM

Compound: CC(C)(CCCCCCN=C=S)c1cc(O)c2c(c1)OC(C)(C)[C@@H]1CC[C@@H](CO)C[C@@H]21
- Ki (Cannabinoid receptor 1 [1]): 0.39 nM
- Ki (Cannabinoid receptor 2 [2]): 0.8 nM
- Ki (Cannabinoid receptor 2 [3]): 3.15 nM
- Bmax ([4]; filed as agonist): 65%
- Bmax (Cannabinoid receptor 2 [5]; filed as agonist): 75%
- Emax (Cannabinoid receptor 1 [6]): 96%
- Emax (Cannabinoid receptor 2 [7]): 107%
- EC50 (Cannabinoid receptor 1 [8]): 5.8 nM
- EC50 (Cannabinoid receptor 2 [9]): 5.5 nM

Compound: CC1(C)Oc2cc(C3(CCCCCCCN=[N+]=[N-])CCCC3)cc(O)c2[C@@H]2C[C@H](CN=[N+]=[N-])CC[C@H]21
- Ki (Cannabinoid receptor 1 [1]): 0.7 nM
- Ki (Cannabinoid receptor 2 [2]): 1.2 nM
- Ki (Cannabinoid receptor 2 [3]): 1.5 nM
- Bmax [4]: 28%
- Bmax (Cannabinoid receptor 2 [5]): 21%

Compound: CC1(C)Oc2cc(C3(CCCCCCCC#N)CCCC3)cc(O)c2[C@@H]2C[C@H](CO)CC[C@H]21
- Ki (Cannabinoid receptor 1 [1]): 0.5 nM
- Ki (Cannabinoid receptor 2 [2]): 0.9 nM
- Ki (Cannabinoid receptor 2 [3]): 0.4 nM
- Bmax ([4]; filed as agonist): 60%
- Bmax (Cannabinoid receptor 2 [5]; filed as agonist): 40%

Compound: CC1(C)Oc2cc(C3(CCCCCCCC#N)CCCC3)cc(O)c2[C@@H]2C[C@H](CN=[N+]=[N-])CC[C@H]21
- Ki (Cannabinoid receptor 1 [1]): 0.3 nM
- Ki (Cannabinoid receptor 2 [2]): 1.4 nM
- Ki (Cannabinoid receptor 2 [3]): 0.3 nM
- Activity [4]: inactive
- Activity (Cannabinoid receptor 2 [5]): inactive

Compound: CC1(C)Oc2cc(C3(CCCCCCN=[N+]=[N-])CCCC3)cc(O)c2[C@@H]2C[C@H](CO)CC[C@H]21
- Ki (Cannabinoid receptor 1 [1]): 0.4 nM
- Ki (Cannabinoid receptor 2 [2]): 0.8 nM
- Ki (Cannabinoid receptor 2 [3]): 0.8 nM
- Bmax ([4]; filed as agonist): 87%
- Bmax (Cannabinoid receptor 2 [5]; filed as agonist): 65%

Compound: CC1(C)Oc2cc(C3(CCCCCCCC#N)CCCC3)cc(O)c2[C@@H]2C[C@H](CN=C=S)CC[C@H]21
- Ki (Cannabinoid receptor 1 [1]): 0.4 nM
- Ki (Cannabinoid receptor 2 [2]): 1.9 nM
- Ki (Cannabinoid receptor 2 [3]): 0.6 nM
- Activity [4]: inactive
- Activity (Cannabinoid receptor 2 [5]): inactive

Compound: CC1(C)Oc2cc(C3(CCCCCCCN=[N+]=[N-])CCCC3)cc(O)c2[C@@H]2C[C@H](CO)CC[C@H]21
- Ki (Cannabinoid receptor 1 [1]): 0.5 nM
- Ki (Cannabinoid receptor 2 [2]): 1.6 nM
- Ki (Cannabinoid receptor 2 [3]): 1.5 nM
- Bmax ([4]; filed as agonist): 48%
- Bmax (Cannabinoid receptor 2 [5]): 37%

Compound: CC1(C)Oc2cc(C3(CCCCCCCN=C=S)CCCC3)cc(O)c2[C@@H]2C[C@H](CN=C=S)CC[C@H]21
- Ki (Cannabinoid receptor 1 [1]): 37.6 nM
- Ki (Cannabinoid receptor 2 [2]): 14.6 nM
- Ki (Cannabinoid receptor 2 [3]): 4.2 nM
- Bmax [4]: 37%
- Bmax (Cannabinoid receptor 2 [5]): 15%

Compound: CC(C)(CCCCCCN=[N+]=[N-])c1cc(O)c2c(c1)OC(C)(C)[C@@H]1CC[C@@H](CO)C[C@@H]21
- Ki (Cannabinoid receptor 1 [1]): 0.41 nM
- Ki (Cannabinoid receptor 2 [2]): 0.8 nM
- Ki (Cannabinoid receptor 2 [3]): 1.4 nM
- Bmax ([4]; filed as agonist): 75%
- Bmax (Cannabinoid receptor 2 [5]; filed as agonist): 63%
- Emax (Cannabinoid receptor 1 [6]): 99%
- Emax (Cannabinoid receptor 2 [7]): 72%
- EC50 (Cannabinoid receptor 1 [8]): 0.098 nM
- EC50 (Cannabinoid receptor 2 [9]): 0.77 nM

Compound: CC1(C)Oc2cc(C3(CCCCCCN=C=S)CCCC3)cc(O)c2[C@@H]2C[C@H](CO)CC[C@H]21
- Ki (Cannabinoid receptor 1 [1]): 1.1 nM
- Ki (Cannabinoid receptor 2 [2]): 0.9 nM
- Ki (Cannabinoid receptor 2 [3]): 1.3 nM
- Bmax [4]: 39%
- Bmax (Cannabinoid receptor 2 [5]): 34%
- Emax (Cannabinoid receptor 1 [6]): 104%
- Emax (Cannabinoid receptor 2 [7]): 57%
- EC50 (Cannabinoid receptor 1 [8]): 0.52 nM
- EC50 (Cannabinoid receptor 2 [9]): 2.7 nM

Compound: CC1(C)Oc2cc(C3(CCCCCCC#N)CCCC3)cc(O)c2[C@@H]2C[C@H](CO)CC[C@H]21
- Ki (Cannabinoid receptor 1 [1]): 0.8 nM
- Ki (Cannabinoid receptor 2 [2]): 1 nM
- Ki (Cannabinoid receptor 2 [3]): 1.4 nM
- Bmax ([4]; filed as agonist): 68%
- Bmax (Cannabinoid receptor 2 [5]; filed as agonist): 45%
- Emax (Cannabinoid receptor 1 [6]): 112%
- Emax (Cannabinoid receptor 2 [7]): 61%
- EC50 (Cannabinoid receptor 1 [8]): 0.31 nM
- EC50 (Cannabinoid receptor 2 [9]): 0.96 nM

Compound: CCCCCCC(C)(C)c1cc(O)c2c(c1)OC(C)(C)[C@@H]1CC[C@@H](CO)C[C@@H]21
- Ki (Cannabinoid receptor 1 [1]): 3 nM
- Ki (Cannabinoid receptor 2 [3]): 2.1 nM
- Activity [4]: inactive
- Activity (Cannabinoid receptor 2 [5]): inactive

Compound: CC(C)(CCCCCCC#N)c1cc(O)c2c(c1)OC(C)(C)[C@@H]1CC[C@@H](CO)C[C@@H]21
- Activity (Mus musculus [10]): Toxic
- Ki (Cannabinoid receptor 1 [1]): 0.4 nM
- Ki (Cannabinoid receptor 2 [2]): 0.8 nM
- Ki (Cannabinoid receptor 2 [3]): 0.4 nM
- Bmax ([4]; filed as agonist): 76%
- Bmax (Cannabinoid receptor 2 [5]; filed as agonist): 60%
- Emax (Cannabinoid receptor 1 [6]): 103%
- Emax (Cannabinoid receptor 2 [7]): 70%
- EC50 (Cannabinoid receptor 1 [8]): 0.088 nM
- EC50 (Cannabinoid receptor 2 [9]): 0.38 nM
- Activity (Mus musculus [11]): Dose-Dependent Effect
- ED50 (Mus musculus [12]): 0.12 mg/kg
- Activity (Mus musculus [13]): Active
- Activity (Mus musculus [14]): inactive
- Activity [15]: Toxic
- Activity [16]: Toxic
- Activity [17]: Active
